Calls of active or inactive are those of the source. No cut-off for these calls is given here.
Experiments:
[1] = system: Salmonella typhimurium; test: Genotoxicity in Salmonella typhimurium TA98 assessed as revertant colonies at 50 uL/plate in presence of Sprague-Dawley rat S9 metabolic activation after 72 hrs by Ames test (reference value: 1); type: toxicity, organism-based; details: salmonella enterica subsp. enterica serovar typhimurium
[2] = system: Salmonella typhimurium; test: Genotoxicity in Salmonella typhimurium TA98 assessed as revertant colonies at 10 uL/plate in absence of Sprague-Dawley rat S9 metabolic activation after 72 hrs by Ames test (reference value: 1); type: toxicity, organism-based; details: salmonella enterica subsp. enterica serovar typhimurium
[3] = system: Salmonella typhimurium; test: Genotoxicity in Salmonella typhimurium TA1535 assessed as revertant colonies at 100 uL/plate in absence of Sprague-Dawley rat S9 metabolic activation after 72 hrs by Ames test (reference value: 1); type: toxicity, organism-based; details: salmonella enterica subsp. enterica serovar typhimurium
[4] = system: Salmonella typhimurium; test: Genotoxicity in Salmonella typhimurium TA100 assessed as revertant colonies at 50 uL/plate in presence of Sprague-Dawley rat S9 metabolic activation after 72 hrs by Ames test (reference value: 1); type: toxicity, organism-based; details: salmonella enterica subsp. enterica serovar typhimurium
[5] = system: IB3-1; test: Antiproliferative activity against human IB3-1 cells after 2 days by cell counting analysis; type: cell-based; details: IB3-1, 48 h
Method in brief: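 IB3-1 cells from a CF patient (ΔF508/W1282X), immortalized with adeno12/SV40, grown in LHC-8 with 5% FBS and no gentamycin at 37°C/5% CO₂. Treated at 12.5, 25, 50, 100, 200 and 800 µM. Cells counted by Coulter counter after 2 days, with untreated cells in log phase. IC₅₀ is the concentration giving 50% inhibition of cell growth.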

[6] = system: IB3-1; test: Inhibition of TNF-alpha induced IL-15 production in human IB3-1 cells at 1 uM preincubated for 5 hrs followed by TNF-alpha stimulation and measured after 24 hrs relative to control; type: functional
Method in brief: (§1)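 IB3-1 cells (CF patient, ΔF508/W1282X, adeno12/SV40-immortalized) grown in LHC-8 with 5% FBS, no gentamycin, 37°C/5% CO₂; 60% confluent monolayers seeded, compound added after 24 h, 5 h before 80 ng/ml TNF-α, then 24 h further incubation. Cytokines in supernatants measured by Bioplex 27-plex Luminex bead assay: beads, detection antibody, streptavidin–phycoerythrin, 30/30/10 min at room temperature.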

[7] = system: Salmonella typhimurium; test: Genotoxicity in Salmonella typhimurium TA1535 assessed as revertant colonies at 10 uL/plate in presence of Sprague-Dawley rat S9 metabolic activation after 72 hrs by Ames test (reference value: 1); type: toxicity, organism-based; details: salmonella enterica subsp. enterica serovar typhimurium
[8] = system: IB3-1; test: Inhibition of TNF-alpha induced IL-17 production in human IB3-1 cells at 1 uM preincubated for 5 hrs followed by TNF-alpha stimulation and measured after 24 hrs relative to control; type: functional; method in brief: as §1
[9] = system: Salmonella typhimurium; test: Genotoxicity in Salmonella typhimurium TA100 assessed as revertant colonies at 100 uL/plate in presence of Sprague-Dawley rat S9 metabolic activation after 72 hrs by Ames test (reference value: 1); type: toxicity, organism-based; details: salmonella enterica subsp. enterica serovar typhimurium
[10] = system: Salmonella typhimurium; test: Genotoxicity in Salmonella typhimurium TA1535 assessed as revertant colonies at 50 uL/plate in presence of Sprague-Dawley rat S9 metabolic activation after 72 hrs by Ames test (reference value: 1); type: toxicity, organism-based; details: salmonella enterica subsp. enterica serovar typhimurium
[11] = system: Salmon testes DNA; test: Binding affinity to salmon testes DNA assessed as DNA intercalation by linear flow dichroism analysis; details: Salmonidae
[12] = system: Salmonella typhimurium; test: Genotoxicity in Salmonella typhimurium TA97A assessed as revertant colonies at 50 uL/plate in absence of Sprague-Dawley rat S9 metabolic activation after 72 hrs by Ames test (reference value: 1); type: toxicity, organism-based; details: salmonella enterica subsp. enterica serovar typhimurium
[13] = species: Homo sapiens; test: Inhibition of NF-kappaB (unknown origin) assessed as decrease in NF-kappaB/DNA interaction at 12.5 uM using 32P-labeled target NF-kappaB double-stranded oligonucleotide after 30 mins by EMSA
[14] = system: Salmon testes DNA; test: Induction of damage in salmon testes DNA at 100 uM in absence of 2.5 to 7.5 J/cm2 UVA irradiation by ethidium bromide dye-based agarose gel electrophoresis analysis; type: nucleic-acid assay; details: salmonidae
[15] = system: IB3-1; test: Inhibition of TNF-alpha induced IL-10 production in human IB3-1 cells at 1 uM preincubated for 5 hrs followed by TNF-alpha stimulation and measured after 24 hrs relative to control; type: functional; method in brief: as §1
[16] = system: Salmonella typhimurium; test: Genotoxicity in Salmonella typhimurium TA97A assessed as revertant colonies at 100 uL/plate in absence of Sprague-Dawley rat S9 metabolic activation after 72 hrs by Ames test (reference value: 1); type: toxicity, organism-based; details: salmonella enterica subsp. enterica serovar typhimurium
[17] = system: Salmonella typhimurium; test: Genotoxicity in Salmonella typhimurium TA100 assessed as revertant colonies at 10 uL/plate in presence of Sprague-Dawley rat S9 metabolic activation after 72 hrs by Ames test (reference value: 1); type: toxicity, organism-based; details: salmonella enterica subsp. enterica serovar typhimurium
[18] = system: Salmonella typhimurium; test: Genotoxicity in Salmonella typhimurium TA98 assessed as revertant colonies at 5 uL/plate in absence of Sprague-Dawley rat S9 metabolic activation after 72 hrs by Ames test (reference value: 1); type: toxicity, organism-based; details: salmonella enterica subsp. enterica serovar typhimurium
[19] = system: K562; test: Cytotoxicity against human K562 cells after 2 days by cell counting analysis; type: cell-based; details: k562, 48 h
[20] = system: IB3-1; test: Inhibition of TNF-alpha induced IFN-gamma production in human IB3-1 cells at 1 uM preincubated for 5 hrs followed by TNF-alpha stimulation and measured after 24 hrs relative to control; type: functional; method in brief: as §1
[21] = system: Salmonella typhimurium; test: Genotoxicity in Salmonella typhimurium TA100 assessed as revertant colonies at 1 uL/plate in presence of Sprague-Dawley rat S9 metabolic activation after 72 hrs by Ames test (reference value: 1); type: toxicity, organism-based; details: salmonella enterica subsp. enterica serovar typhimurium
[22] = system: Salmonella typhimurium; test: Genotoxicity in Salmonella typhimurium TA100 assessed as revertant colonies at 5 uL/plate in absence of Sprague-Dawley rat S9 metabolic activation after 72 hrs by Ames test (reference value: 1); type: toxicity, organism-based; details: salmonella enterica subsp. enterica serovar typhimurium
[23] = system: U-251; test: Cytotoxicity against human U251 cells after 2 days by cell counting analysis; type: cell-based; details: u-251, 48 h
[24] = system: Salmonella typhimurium; test: Genotoxicity in Salmonella typhimurium TA97A assessed as revertant colonies at 5 uL/plate in absence of Sprague-Dawley rat S9 metabolic activation after 72 hrs by Ames test (reference value: 1); type: toxicity, organism-based; details: salmonella enterica subsp. enterica serovar typhimurium
[25] = system: Salmonella typhimurium; test: Genotoxicity in Salmonella typhimurium TA97A assessed as revertant colonies at 10 uL/plate in absence of Sprague-Dawley rat S9 metabolic activation after 72 hrs by Ames test (reference value: 1); type: toxicity, organism-based; details: salmonella enterica subsp. enterica serovar typhimurium

Activity [11]: inactive | inhibition [13]: Active
Compound: CCc1cc2c(C(C)C)cc(=O)oc2c2c(C)coc12
T/C [1]: 0.7 | T/C [2]: 1.3 | T/C [3]: 0.9 | T/C [4]: 1.2 | IC50 [5]: > 200 µM | inhibition at 1 µM [6]: > 20% | T/C [7]: 1.2 | inhibition at 1 µM [8]: > 20% | T/C [9]: 1.5 | T/C [10]: 1 | T/C [12]: 1.1 | Activity [14]: Not Active | inhibition at 1 µM [15]: > 20% | T/C [16]: 1 | T/C [17]: 1 | T/C [18]: 1.2 | Activity [19]: Non-Toxic | inhibition at 1 µM [20]: > 20% | T/C [21]: 1.1 | T/C [22]: 1 | Activity [23]: Non-Toxic | T/C [24]: 0.9 | T/C [25]: 1.2

— ChEMBL document CHEMBL4152196, “Design, synthesis and biological evaluation of novel trimethylangelicin analogues targeting nuclear factor kB (NF-kB)” (Eur J Med Chem, 2018)
